Data set [1] is described as follows: Cytotoxicity against human SKOV3 cells after 48 hrs by neutral red assay. In kind it is cell-based. The settings on record: sk-ov-3, 48 h. Put shortly:
(§1)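 Cells were exposed to peptides up to a highest tested concentration of 10 μg/mL, using a previously reported cytotoxicity protocol.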

The subject of data set [2] is BT-549. Briefly: Cytotoxicity against human BT549 cells after 48 hrs by neutral red assay. The class given is cell-based. The settings on record: bt-549, 48 h. In a few lines:
as §1

For data set [3], the system named is Cryptococcus neoformans. Briefly: Antimicrobial activity against Cryptococcus neoformans ATCC 90113 assessed as complete killing after 70 to 74 hrs by CLSI method. In kind it is functional.
Data set [4] relates to Cryptococcus neoformans. Briefly: Antimicrobial activity against Cryptococcus neoformans ATCC 90113 assessed as detectable growth after 70 to 74 hrs by CLSI method. In kind it is functional.
Data set [5] deals with Vero. Briefly: Cytotoxicity against African green monkey Vero cells after 48 hrs by neutral red assay. The note with it: chlorocebus sabaeus. The class given is cell-based. Put shortly: as §1
Data set [6] has as its system SK-MEL. Briefly: Cytotoxicity against human SK-MEL cells after 48 hrs by neutral red assay. In kind it is cell-based. Put shortly: as §1
Data set [7] concerns Cryptococcus neoformans. Briefly: Antimicrobial activity against Cryptococcus neoformans ATCC 90113 assessed as growth inhibition after 70 to 74 hrs by CLSI method. In kind it is functional, organism-based.
Data set [8] deals with Mycobacterium intracellulare. Briefly: Antimicrobial activity against Mycobacterium intracellulare ATCC 23068 after 70 to 74 hrs by Alamar Blue method. The class given is functional, organism-based. Background: Resazurin is reduced to fluorescent resorufin, in cell work by metabolically active cells.
The nature of data set [9]: Cytotoxicity against pig LLC-PK cells after 48 hrs by neutral red assay. The class given is cell-based, Sus scrofa. In a few lines: as §1
Data set [10] concerns KB. Briefly: Cytotoxicity against human KB cells after 48 hrs by neutral red assay. The class given is cell-based. In a few lines:
as §1

For data set [11], the system named is Staphylococcus aureus. Briefly: Antibacterial activity against Staphylococcus aureus ATCC 29213 assessed as absence of detectable growth. In kind it is functional. In a few lines:
(§2)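 Antibacterial susceptibility determined by the CLSI (formerly NCCLS) protocol. MIC is the lowest test concentration (μg/mL) allowing no detectable growth. MBC is the lowest test concentration killing 100% of the organism.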

The test system of data set [12] is Staphylococcus aureus. Briefly: Antibacterial activity against methicillin-resistant Staphylococcus aureus ATCC 33591 assessed as 100% killing. The class given is functional. In a few lines: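 Testing followed the CLSI (formerly NCCLS) susceptibility protocol. MBC was taken as the lowest test concentration in μg/mL that kills 100% of the organism.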
The subject of data set [13] is Staphylococcus aureus. Briefly: Antibacterial activity against Staphylococcus aureus ATCC 29213 assessed as 100% killing. The class given is functional. In a few lines:
as §2

For data set [14], the system named is Staphylococcus aureus. Briefly: Antibacterial activity against methicillin-resistant Staphylococcus aureus ATCC 33591 assessed as absence of detectable growth. The class given is functional. In a few lines:
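MIC was determined by the CLSI (formerly NCCLS) protocol. It was taken as the lowest test concentration in μg/mL allowing no detectable growth.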

These results are taken from ChEMBL document CHEMBL3351734 (Bioorg Med Chem Lett, 2014).

≈ marks a conversion by molar mass, not a printed value. Calls of active or inactive are those of the source. The rule behind the calls is not given here. Residues, ends and D or L forms follow the SMILES beside them. *: point of attachment. Boc = CC(C)(C)OC(=O)*; NHBn = c1ccc(CN*)cc1

As usually defined, the MIC is the lowest concentration that inhibits growth of the organism. With `N[C@@H](Cc1cnc(C2CCCC2)[nH]1)C(=O)N[C@@H](Cc1c[nH]c2ccccc12)C(=O)N[C@@H](Cc1cnc(C2CCCC2)[nH]1)C(=O)NCc1ccccc1`, the Activity in data set [1], in data set [2], in data set [5], in data set [6], in [9] and in data set [10] was more than 10 µg/mL each time. The MFC entry in data set [3] was “inactive”. Also, the MIC entry in data set [4] is “inactive”. Further, the IC50 entry in data set [7] is “Not Active”. Also, the inhibition entry in [8] is “inactive”.
`CC(C)(C)OC(=O)N[C@@H](Cc1cnc(C(C)(C)C)[nH]1)C(=O)N[C@@H](Cc1c[nH]c2ccccc12)C(=O)N[C@@H](Cc1cnc(C(C)(C)C)[nH]1)C(=O)NCc1ccccc1`: the Activity in data set [1], in data set [2], in [5], in data set [6], in data set [9] and in data set [10] was more than 10 µg/mL throughout. Also, the MFC entry in data set [3] was “inactive”. For the same compound, in data set [4], the MIC result is “inactive”. Moreover, the IC50 result in data set [7] is “Not Active”. The inhibition result in data set [8] is “inactive”.
For `CC(C)c1ncc(C[C@H](NC(=O)[C@H](Cc2c[nH]c3ccccc23)NC(=O)[C@@H](N)Cc2cnc(C(C)C)[nH]2)C(=O)NCc2ccccc2)[nH]1`, the Activity in data set [1], in data set [2], in data set [5], in [6], in [9] and in data set [10] was more than 10 µg/mL in each case. In addition, the MIC in data set [4] came out at 20 µg/mL (≈ 30.7 µM). For the same compound, in data set [8], the inhibition result is “inactive”.
For the compound `O=C(O)c1cn(C2CC2)c2cc(N3CCNCC3)c(F)cc2c1=O` [CIPROFLOXACIN], in data set [8], the inhibition entry is “inactive”.
As to `N[C@@H](Cc1cnc[nH]1)C(=O)N[C@@H](Cc1c[nH]c2ccccc12)C(=O)N[C@@H](Cc1cnc[nH]1)C(=O)NCc1ccccc1` (H-His-Trp-His-NHBn), the Activity in data set [1], in data set [2], in data set [5], in data set [6], in data set [9] and in data set [10] was more than 10 µg/mL each time. For the same compound, in data set [3], the MFC worked out at 10 µg/mL (≈ 17.6 µM). Also, the inhibition entry in data set [8] was “inactive”.
Regarding `CC(C)(C)OC(=O)N[C@@H](Cc1cnc[nH]1)C(=O)N[C@@H](Cc1c[nH]c2ccccc12)C(=O)N[C@@H](Cc1cnc[nH]1)C(=O)NCc1ccccc1` (Boc-His-Trp-His-NHBn), the Activity in [1], in data set [2], in data set [5], in data set [6], in data set [9] and in data set [10] was more than 10 µg/mL each time. Besides, in data set [3], the MFC stood at 1.25 µg/mL (≈ 1.87 µM). The inhibition result in data set [8] was “inactive”.
On to `CC(C)c1ncc(C[C@H](NC(=O)OC(C)(C)C)C(=O)N[C@@H](Cc2c[nH]c3ccccc23)C(=O)N[C@@H](Cc2cnc(C(C)C)[nH]2)C(=O)NCc2ccccc2)[nH]1`, for which the Activity in data set [1], in data set [2], in [5], in data set [6], in [9] and in [10] was more than 10 µg/mL in each case. Moreover, the MFC entry in data set [3] is “inactive”. In addition, the MIC entry in [4] was “inactive”. Besides, in data set [7], the IC50 entry was “Not Active”. Besides, the inhibition entry in [8] is “inactive”.
The MBC is the lowest tested concentration that kills the bacteria rather than only halting them. Consider `CC(C)(C)OC(=O)N[C@@H](Cc1cnc(C23CC4CC(CC(C4)C2)C3)[nH]1)C(=O)N[C@@H](Cc1c[nH]c2ccccc12)C(=O)N[C@@H](Cc1cnc(C23CC4CC(CC(C4)C2)C3)[nH]1)C(=O)NCc1ccccc1`, for which the MIC in data set [11] was found to be 20 µg/mL (≈ 21.4 µM). In addition, the Activity in data set [1], in [2], in data set [5], in data set [6], in data set [9] and in data set [10] was more than 10 µg/mL each time. The MBC in [12] and in data set [13] was 20 µg/mL (≈ 21.4 µM) in each case. Further, in data set [8], the inhibition entry is “inactive”.
On to `C[C@@H]1[C@H](O)[C@@H](C)/C=C/C=C/C=C/C=C/C=C/C=C/C=C/[C@H](O[C@@H]2O[C@H](C)[C@@H](O)[C@H](N)[C@@H]2O)C[C@@H]2O[C@](O)(C[C@@H](O)C[C@@H](O)[C@H](O)CC[C@@H](O)C[C@@H](O)CC(=O)O[C@H]1C)C[C@H](O)[C@H]2C(=O)O` [AMPHOTERICIN B], for which the Activity in [1], in data set [2], in [5], in data set [6], in [9] and in data set [10] was more than 10 µg/mL throughout. Further, in data set [3], the MFC came to 1.25 µg/mL (≈ 1.35 µM). Also, the inhibition result in data set [8] is “inactive”.
On to `N[C@@H](Cc1cnc(C2CCCCC2)[nH]1)C(=O)N[C@@H](Cc1c[nH]c2ccccc12)C(=O)N[C@@H](Cc1cnc(C2CCCCC2)[nH]1)C(=O)NCc1ccccc1`, for which the Activity in data set [1], in [2], in [5], in data set [6], in data set [9] and in data set [10] was more than 10 µg/mL in each case. In addition, the MIC in data set [4] came to 1.25 µg/mL (≈ 1.71 µM). Also, the inhibition entry in [8] is “inactive”.
For the compound `CC(C)(C)OC(=O)N[C@@H](Cc1cnc(C2CCCC2)[nH]1)C(=O)N[C@@H](Cc1c[nH]c2ccccc12)C(=O)N[C@@H](Cc1cnc(C2CCCC2)[nH]1)C(=O)NCc1ccccc1`, the Activity in data set [1], in data set [2], in [5], in [6], in [9] and in data set [10] was more than 10 µg/mL throughout. For the same compound, the MFC result in [3] is “inactive”. Moreover, the MIC entry in data set [4] is “inactive”. In data set [8], the inhibition entry was “inactive”.
With `CC(C)(C)OC(=O)N[C@@H](Cc1cnc(C2CCCCC2)[nH]1)C(=O)N[C@@H](Cc1c[nH]c2ccccc12)C(=O)N[C@@H](Cc1cnc(C2CCCCC2)[nH]1)C(=O)NCc1ccccc1`, the Activity in data set [1], in data set [2], in data set [5], in data set [6], in data set [9] and in data set [10] was more than 10 µg/mL throughout. For the same compound, in data set [3], the MFC entry is “inactive”. Besides, the MIC result in [4] was “inactive”. Also, in data set [7], the IC50 entry is on record as “Not Active”. In addition, the inhibition result in [8] was “inactive”.
Take `CC(C)(C)c1ncc(C[C@H](NC(=O)[C@H](Cc2c[nH]c3ccccc23)NC(=O)[C@@H](N)Cc2cnc(C(C)(C)C)[nH]2)C(=O)NCc2ccccc2)[nH]1`: the Activity in [1], in [2], in data set [5], in data set [6], in [9] and in [10] was more than 10 µg/mL each time. Further, in data set [3], the MFC was found to be 20 µg/mL (≈ 29.4 µM). In addition, the inhibition entry in [8] was “inactive”.
As to `N[C@@H](Cc1cnc(C23CC4CC(CC(C4)C2)C3)[nH]1)C(=O)N[C@@H](Cc1c[nH]c2ccccc12)C(=O)N[C@@H](Cc1cnc(C23CC4CC(CC(C4)C2)C3)[nH]1)C(=O)NCc1ccccc1`, the MIC in data set [11] came out at 5 µg/mL (≈ 5.98 µM); in data set [4], 0.63 µg/mL (≈ 0.754 µM); in data set [14], 10 µg/mL (≈ 12 µM). The Activity in data set [1], in data set [2], in [5], in [6], in data set [9] and in data set [10] was more than 10 µg/mL each time. In addition, in data set [8], the inhibition entry was “inactive”.
